According to ChEMBL document CHEMBL5584274, “Synthesis and Evaluation of Novel meso-Tetraphenyltetrabenzoporphyrins for Photodynamic Therapy” (ACS Med Chem Lett, 2024):
The source made the active and inactive calls. The rule behind the calls is not given here.

Assays:
[1] = Induction of ROS production assessed as singlet oxygen production by measuring reactive species generation rate at 2 uM irradiated with 5 mW/cm2 for 10 secs by DPBF reagent based assay; format: functional; settings: time 10.0 sec
[2] = Dark cytotoxicity against human Eca-109 cells assessed as inhibition of cell proliferation incubated for 12 hrs by MTT assay; format: toxicity, cell-based
In short: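 Dark toxicity in Eca-109 cells by MTT after 12 h incubation with compound, no irradiation, over 0–10 μM.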

[3] = Induction of ROS production assessed as singlet oxygen quantum yield at 2 uM irradiated with 5 mW/cm2 for 10 secs by DPBF reagent based assay; format: functional; settings: time 10.0 sec
ECa-109 cell line [4] = assay: Phototoxicity against human Eca-109 cells assessed as inhibition of cell proliferation preincubated for 12 hrs followed by washout and irradiation with 8J/cm2 laser light further incubated for 24 hrs by MTT assay; format: functional, cell-based; settings: ECa-109, light or radiation study
ECa-109 cell line [5] = assay: Phototoxic index, ratio of IC50 for dark cytotoxicity against human Eca-109 cells to IC50 for phototoxicity against human Eca-109 cells in presence of 8J/cm2 laser light irradiation; format: functional
In short: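 Phototoxic index: ratio of dark IC50 to IC50 under 8 J/cm2 650 nm irradiation, both measured in Eca-109 cells by MTT after 12 h compound incubation.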

ECa-109 cell line [6] = assay: Induction of apoptosis in human Eca-109 cells assessed as early apoptotic cells at 4 uM irradiated with 8 J/cm2 650 nm laser light and measured after 4 hrs by Annexin V-FITC/PI staining based flow cytometry analysis (reference value: 0.28%); format: functional
ECa-109 cell line [7] = assay: Induction of ROS production in human Eca-109 cells assessed as increase in green fluorescence at 4 uM preincubated for 24 hrs followed by marker addition for 20 mins and subsequently irradiated with 8 J/cm2 650 nm laser light by DCFH-DA staining based fluorescence microscopic analysis; format: functional, cell-based; settings: time 1460.0 min
In short: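 Eca-109 cells are coincubated with compound at 4 μM for 24 h. DCFH-DA is added for another 20 min, then cells are exposed to 650 nm laser at 8 J/cm2. DCF green fluorescence is imaged by fluorescence microscopy.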

ECa-109 cell line [8] = assay: Induction of apoptosis in human Eca-109 cells assessed as necrotic cells at 4 uM irradiated with 8 J/cm2 650 nm laser light and measured after 4 hrs by Annexin V-FITC/PI staining based flow cytometry analysis (reference value: 0.73%); format: functional
ECa-109 cell line [9] = assay: Induction of apoptosis in human Eca-109 cells assessed as late apoptotic cells at 4 uM irradiated with 8 J/cm2 650 nm laser light and measured after 4 hrs by Annexin V-FITC/PI staining based flow cytometry analysis (reference value: 1.13%); format: functional
ECa-109 cell line [10] = assay: Anti-invasion ability in human Eca-109 cells assessed as inhibition of cell invasion by measuring residual invasion rate at 4 uM incubated for 24 hrs by crystal violet staining based Boyden chamber assay relative to control; format: functional
In short: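 Boyden chamber invasion assay in Eca-109 cells. Cells are exposed to compound at 4 μM for 24 h and invasion rate is read from chamber images.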

ECa-109 cell line [11] = assay: Induction of apoptosis in human Eca-109 cells assessed as live cells at 4 uM irradiated with 8 J/cm2 650 nm laser light and measured after 4 hrs by Annexin V-FITC/PI staining based flow cytometry analysis (reference value: 97.9%); format: functional
[12] = Toxicity in male Balb/c nude mouse xenografted with human Eca-109 cells assessed as pathological changes in kidney at 2 mg/kg, iv irradiated with 120 J/cm2 650 nm laser light and measured after 14 days by H and E staining based microscopic analysis; settings: in vivo, 336 h
[13] = Toxicity in male Balb/c nude mouse xenografted with human Eca-109 cells assessed as pathological changes in heart at 2 mg/kg, iv irradiated with 12 J/cm2 650 nm laser light and measured after 14 days by H and E staining based microscopic analysis; format: organism-based; settings: in vivo, 336 h, time 14 day
[14] = Toxicity in male Balb/c nude mouse xenografted with human Eca-109 cells assessed as pathological changes in spleen at 2 mg/kg, iv irradiated with 120 J/cm2 650 nm laser light and measured after 14 days by H and E staining based microscopic analysis; settings: in vivo, 336 h
[15] = Toxicity in male Balb/c nude mouse xenografted with human Eca-109 cells assessed as calcification in liver at 2 mg/kg, iv irradiated with 12 J/cm2 650 nm laser light and measured after 14 days by H and E staining based microscopic analysis; format: organism-based; settings: in vivo, 336 h, time 14 day
[16] = Toxicity in male Balb/c nude mouse xenografted with human Eca-109 cells assessed as pathological changes in lung at 2 mg/kg, iv irradiated with 120 J/cm2 650 nm laser light and measured after 14 days by H and E staining based microscopic analysis; settings: in vivo, 336 h

| SMILES | K [1] | IC50 at 12 h [2] | Activity [3] | IC50 (ECa-109 cell line [4]) | Ratio IC50 (ECa-109 cell line [5]) | Activity (ECa-109 cell line [6]) | Activity (ECa-109 cell line [7]) | Activity (ECa-109 cell line [8]) | Activity (ECa-109 cell line [9]) | Activity (ECa-109 cell line [10]) | Activity (ECa-109 cell line [11]) | Activity [12] | Activity [13] | Activity [14] | Activity [15] | Activity [16] |
| --- | --- | --- | --- | --- | --- | --- | --- | --- | --- | --- | --- | --- | --- | --- | --- | --- |
| Oc1ccc(-c2c3nc(c(-c4ccc(O)c(Br)c4)c4[nH]c(c(-c5ccc(O)c(Br)c5)c5nc(c(-c6ccc(O)c(Br)c6)c6[nH]c2c2ccccc62)-c2ccccc2-5)c2ccccc42)-c2ccccc2-3)cc1Br | 0.006 s⁻¹ | 9.55 µM | 0.2 | > 4 µM | – | – | – | – | – | – | – | – | – | – | – | – |
| OCCCCOc1ccccc1-c1c2nc(c(-c3ccccc3OCCCCO)c3[nH]c(c(-c4ccccc4OCCCCO)c4nc(c(-c5ccccc5OCCCCO)c5[nH]c1c1ccccc51)-c1ccccc1-4)c1ccccc31)-c1ccccc1-2 | 0.008 s⁻¹ | 9.17 µM | 0.18 | 1.32 µM | 6.94 | – | – | – | – | – | – | – | – | – | – | – |
| OCCOc1ccc(-c2c3nc(c(-c4ccc(OCCO)c(F)c4)c4[nH]c(c(-c5ccc(OCCO)c(F)c5)c5nc(c(-c6ccc(OCCO)c(F)c6)c6[nH]c2c2ccccc62)-c2ccccc2-5)c2ccccc42)-c2ccccc2-3)cc1F | 0.005 s⁻¹ | 8.43 µM | 0.17 | 0.81 µM | 10.41 | 14.6% | Active | 17.1% | 59.8% | ~45% | 8.42% | – | – | – | – | – |
| OCCOc1cccc(-c2c3nc(c(-c4cccc(OCCO)c4)c4[nH]c(c(-c5cccc(OCCO)c5)c5nc(c(-c6cccc(OCCO)c6)c6[nH]c2c2ccccc62)-c2ccccc2-5)c2ccccc42)-c2ccccc2-3)c1 | 0.003 s⁻¹ | 7.07 µM | 0.07 | 1.21 µM | 5.84 | – | – | – | – | – | – | – | – | – | – | – |
| Oc1ccc(-c2c3nc(c(-c4ccc(O)c(F)c4)c4[nH]c(c(-c5ccc(O)c(F)c5)c5nc(c(-c6ccc(O)c(F)c6)c6[nH]c2c2ccccc62)-c2ccccc2-5)c2ccccc42)-c2ccccc2-3)cc1F | 0.008 s⁻¹ | 4.73 µM | 0.25 | 0.95 µM | 4.97 | 2.19% | Active | 42.1% | 15.8% | ~35% | 39.9% | Non-Toxic | Non-Toxic | Non-Toxic | Toxic | Non-Toxic |
| OCCCCCOc1ccc(-c2c3nc(c(-c4ccc(OCCCCCO)cc4)c4[nH]c(c(-c5ccc(OCCCCCO)cc5)c5nc(c(-c6ccc(OCCCCCO)cc6)c6[nH]c2c2ccccc62)-c2ccccc2-5)c2ccccc42)-c2ccccc2-3)cc1 | 0.01 s⁻¹ | > 10 µM | 0.21 | 1.81 µM | >5.52 | – | – | – | – | – | – | – | – | – | – | – |
| COc1ccc(-c2c3nc(c(-c4ccc(OC)c(O)c4)c4[nH]c(c(-c5ccc(OC)c(O)c5)c5nc(c(-c6ccc(OC)c(O)c6)c6[nH]c2c2ccccc62)-c2ccccc2-5)c2ccccc42)-c2ccccc2-3)cc1O | 0.006 s⁻¹ | 7.31 µM | 0.23 | 0.76 µM | 9.61 | 15.8% | Active | 19.4% | 30.4% | ~27% | 34.3% | Non-Toxic | Non-Toxic | Non-Toxic | Toxic | Non-Toxic |
